Measured values as given in ChEMBL document CHEMBL3868585, “Absolute Configuration of Dihydro-β-agarofuran Sesquiterpenes from Maytenus jelskii and Their Potential Antitumor-Promoting Effects” (J Nat Prod, 2016).

system: Raji; test: Inhibition of TPA-induced EBV-early antigen activation in human Raji cells assessed as remaining activity at 100 molar ratio per TPA after 48 hrs by immunofluorescence method relative to TPA; type: cell-based; conditions: human gammaherpesvirus 4
Outline: (§1)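 Raji cells (EBV genome-carrying, virus nonproducer) grown in RPMI1640 with 10% FBS; 1 × 10^6 cells incubated 48 h at 37 °C in 1 mL medium with n-butyric acid (4 mmol), TPA (32 pmol) in DMSO, and test compound in 5 μL DMSO at 10, 100, 500 or 1000 mol ratio/TPA. EA-positive cells detected by indirect immunofluorescence with NPC patient serum, ≥500 cells counted; triplicates, expressed relative to butyrate+TPA control (100%).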

Compound	Activity [%]
CC(=O)O[C@@H]1[C@H](O)[C@@H](C)[C@]23OC(C)(C)[C@H]([C@H](OC(C)=O)[C@H](OC(=O)c4ccccc4)[C@]2(C)[C@H]1OC(=O)c1ccoc1)[C@H]3OC(C)=O	87
CC(=O)O[C@H]1[C@@H]2C[C@@]3(OC2(C)C)[C@](C)([C@H]1OC(=O)c1ccccc1)[C@@H](OC(=O)c1ccccc1)[C@H](OC(C)=O)[C@H](OC(C)=O)[C@]3(C)O	79.3
CC(=O)O[C@@H]1[C@H](O)[C@@H](C)[C@]23OC(C)(C)[C@H]([C@H](OC(C)=O)[C@H](OC(=O)c4ccccc4)[C@]2(C)[C@H]1OC(=O)c1ccccc1)[C@H]3OC(C)=O	79.5
CC(=O)OC[C@]12[C@@H](OC(=O)c3ccco3)C[C@@H]3[C@@H](OC(=O)c4ccccc4)[C@]1(OC3(C)C)[C@@](C)(O)C[C@@H](OC(C)=O)[C@@H]2OC(C)=O	81.9
CC(=O)O[C@H]1[C@H](OC(=O)c2ccccc2)C[C@](C)(O)[C@]23OC(C)(C)[C@H](C[C@H](OC(=O)c4ccco4)[C@]12CO)[C@H]3OC(=O)c1ccccc1	82.2
CC(=O)O[C@@H]1[C@H](O)[C@@H](C)[C@]23OC(C)(C)[C@H]([C@H](OC(C)=O)[C@H](OC(=O)c4ccccc4)[C@]2(C)[C@H]1OC(=O)c1ccccc1)[C@H]3O	76.3
CC(=O)O[C@H]1[C@H](OC(=O)c2ccccc2)[C@@]2(C)[C@@H](OC(=O)/C=C/c3ccccc3)[C@@H](O)[C@@H]3[C@@H](OC(C)=O)[C@]2(OC3(C)C)[C@@](C)(O)[C@H]1OC(C)=O	88.6
CC(=O)O[C@@H]1[C@H](O)[C@@H](C)[C@]23OC(C)(C)[C@H](C[C@H](OC(=O)c4ccccc4)[C@]2(C)[C@H]1OC(=O)c1ccccc1)[C@H]3OC(C)=O	81
CC(=O)O[C@H]1[C@H](OC(=O)c2ccccc2)[C@@]2(C)[C@@H](OC(=O)/C=C/c3ccccc3)[C@@H](O)[C@@H]3[C@@H](O)[C@]2(OC3(C)C)[C@@](C)(O)[C@H]1OC(C)=O	85

system: Raji; test: Inhibition of TPA-induced EBV-early antigen activation in human Raji cells assessed as cell viability at 1000 molar ratio per TPA after 48 hrs by trypan blue staining method; type: cell-based; conditions: human gammaherpesvirus 4
Outline: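 Raji cells treated 48 h at 37 °C with n-butyric acid (4 mmol), TPA (32 pmol) and test compound in DMSO at 1000 mol ratio/TPA; viability determined by Trypan Blue staining.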

Compound	Cell viability [%]
CC1(C)O[C@]23C[C@H]1C[C@H](OC(=O)c1ccccc1)[C@]2(C)[C@@H](OC(=O)c1ccco1)CC[C@]3(C)O	> 60
CC(=O)O[C@@H]1[C@H](O)[C@@H](C)[C@]23OC(C)(C)[C@H]([C@H](OC(C)=O)[C@H](OC(=O)c4ccccc4)[C@]2(C)[C@H]1OC(=O)c1ccoc1)[C@H]3OC(C)=O	> 60
CC(=O)O[C@H]1[C@H](OC(=O)c2ccccc2)[C@@]2(C)[C@@H](OC(=O)/C=C/c3ccccc3)C[C@@H]3[C@@H](OC(C)=O)[C@]2(OC3(C)C)[C@@](C)(O)[C@H]1OC(=O)c1cccnc1	> 60
CC(=O)O[C@@H]1[C@H](O)[C@@H](C)[C@]23OC(C)(C)[C@H](C[C@H](OC(=O)/C=C/c4ccccc4)[C@]2(C)[C@H]1OC(=O)c1ccccc1)[C@H]3O	> 60
CC(=O)O[C@H]1[C@@H]2C[C@@]3(OC2(C)C)[C@](C)([C@H]1OC(=O)c1ccccc1)[C@@H](OC(=O)c1ccccc1)[C@H](OC(C)=O)[C@H](OC(C)=O)[C@]3(C)O	> 60
CC(=O)O[C@@H]1C[C@](C)(O)[C@@]23C[C@@H](C[C@H](OC(=O)c4ccccc4)[C@]2(C)[C@H]1OC(=O)c1ccco1)C(C)(C)O3	> 60
CC(=O)O[C@H]1[C@H](OC(=O)c2ccco2)[C@@]2(C)[C@@H](OC(=O)c3ccccc3)C[C@@H]3C[C@]2(OC3(C)C)[C@@](C)(O)[C@H]1OC(C)=O	> 60
CC(=O)O[C@@H]1C[C@](C)(O)[C@@]23C[C@@H](C[C@H](OC(=O)/C=C/c4ccccc4)[C@]2(C)[C@H]1OC(=O)c1ccco1)C(C)(C)O3	> 60
CC(=O)O[C@@H]1[C@H](O)[C@@H](C)[C@]23OC(C)(C)[C@H]([C@H](OC(C)=O)[C@H](OC(=O)c4ccccc4)[C@]2(C)[C@H]1OC(=O)c1ccccc1)[C@H]3OC(C)=O	> 60
CC(=O)O[C@@H]1[C@H](O)[C@@H](C)[C@]23OC(C)(C)[C@H](C[C@H](OC(=O)/C=C/c4ccccc4)[C@]2(C)[C@H]1OC(=O)c1ccccc1)[C@H]3OC(C)=O	> 60
CC(=O)OC[C@]12[C@@H](OC(=O)c3ccco3)C[C@@H]3[C@@H](OC(=O)c4ccccc4)[C@]1(OC3(C)C)[C@@](C)(O)C[C@@H](OC(C)=O)[C@@H]2OC(C)=O	> 60
CC(=O)O[C@H]1[C@H](OC(=O)c2ccccc2)C[C@](C)(O)[C@]23OC(C)(C)[C@H](C[C@H](OC(=O)c4ccco4)[C@]12CO)[C@H]3OC(=O)c1ccccc1	> 60
CC(=O)O[C@@H]1[C@H](O)[C@@H](C)[C@]23OC(C)(C)[C@H]([C@H](OC(C)=O)[C@H](OC(=O)c4ccccc4)[C@]2(C)[C@H]1OC(=O)c1ccccc1)[C@H]3O	> 60
CC(=O)O[C@H]1[C@H](OC(=O)c2ccccc2)[C@@]2(C)[C@@H](OC(=O)/C=C/c3ccccc3)[C@@H](O)[C@@H]3[C@@H](OC(C)=O)[C@]2(OC3(C)C)[C@@](C)(O)[C@H]1OC(C)=O	> 60
CC(=O)O[C@H]1[C@H](OC(=O)c2ccccc2)[C@@]2(C)[C@@H](OC(=O)/C=C/c3ccccc3)C[C@]3(O)C[C@]2(OC3(C)C)[C@@](C)(O)[C@H]1OC(C)=O	> 60
CC(=O)O[C@@H]1[C@H](OC(C)=O)[C@@H](C)[C@@]23C[C@@H](C[C@H](OC(=O)c4ccccc4)[C@]2(C)[C@H]1OC(=O)c1ccco1)C(C)(C)O3	> 60
CC(=O)O[C@H]1[C@H](OC(=O)c2ccccc2)[C@@]2(C)[C@@H](OC(=O)/C=C/c3ccccc3)[C@@H](O)[C@@H]3C[C@]2(OC3(C)C)[C@@](C)(O)[C@H]1OC(C)=O	> 60
CC(=O)O[C@@H]1[C@H](O)[C@@H](C)[C@]23OC(C)(C)[C@H](C[C@H](OC(=O)c4ccccc4)[C@]2(C)[C@H]1OC(=O)c1ccccc1)[C@H]3OC(C)=O	> 60
CC(=O)O[C@H]1[C@H](OC(=O)c2ccccc2)C[C@](C)(O)[C@]23OC(C)(C)[C@H](C[C@H](OC(=O)c4ccco4)[C@]12C)[C@H]3OC(=O)c1ccccc1	> 60
CC(=O)O[C@H]1[C@H](OC(=O)c2ccccc2)[C@@]2(C)[C@@H](OC(=O)/C=C/c3ccccc3)[C@@H](O)[C@@H]3[C@@H](O)[C@]2(OC3(C)C)[C@@](C)(O)[C@H]1OC(C)=O	> 60

system: Raji; test: Inhibition of TPA-induced EBV-early antigen activation in human Raji cells at 100 molar ratio per TPA after 48 hrs by immunofluorescence method relative to TPA; type: cell-based; conditions: human gammaherpesvirus 4; outline: as §1

Compound	inhibition [%]
CC(=O)O[C@@H]1[C@H](O)[C@@H](C)[C@]23OC(C)(C)[C@H]([C@H](OC(C)=O)[C@H](OC(=O)c4ccccc4)[C@]2(C)[C@H]1OC(=O)c1ccccc1)[C@H]3O	23.7

system: Raji; test: Inhibition of TPA-induced EBV-early antigen activation in human Raji cells at 500 molar ratio per TPA after 48 hrs by immunofluorescence method relative to TPA; type: cell-based; conditions: human gammaherpesvirus 4; outline: as §1

Compound	inhibition [%]
CC(=O)O[C@@H]1[C@H](O)[C@@H](C)[C@]23OC(C)(C)[C@H]([C@H](OC(C)=O)[C@H](OC(=O)c4ccccc4)[C@]2(C)[C@H]1OC(=O)c1ccccc1)[C@H]3O	69.9

system: Raji; test: Inhibition of TPA-induced EBV-early antigen activation in human Raji cells at 1000 molar ratio per TPA after 48 hrs by immunofluorescence method relative to TPA; type: cell-based; conditions: human gammaherpesvirus 4; outline: as §1

Compound	inhibition [%]
CC(=O)O[C@@H]1[C@H](O)[C@@H](C)[C@]23OC(C)(C)[C@H]([C@H](OC(C)=O)[C@H](OC(=O)c4ccccc4)[C@]2(C)[C@H]1OC(=O)c1ccccc1)[C@H]3O	100

system: Raji; test: Inhibition of TPA-induced EBV-early antigen activation in human Raji cells after 48 hrs by immunofluorescence method relative to TPA; type: cell-based; conditions: human gammaherpesvirus 4; outline: as §1

Compound	inhibition
CC1(C)O[C@]23C[C@H]1C[C@H](OC(=O)c1ccccc1)[C@]2(C)[C@@H](OC(=O)c1ccco1)CC[C@]3(C)O	Dose-dependent effect
CC(=O)O[C@@H]1[C@H](O)[C@@H](C)[C@]23OC(C)(C)[C@H]([C@H](OC(C)=O)[C@H](OC(=O)c4ccccc4)[C@]2(C)[C@H]1OC(=O)c1ccoc1)[C@H]3OC(C)=O	Dose-dependent effect
CC(=O)O[C@H]1[C@H](OC(=O)c2ccccc2)[C@@]2(C)[C@@H](OC(=O)/C=C/c3ccccc3)C[C@@H]3[C@@H](OC(C)=O)[C@]2(OC3(C)C)[C@@](C)(O)[C@H]1OC(=O)c1cccnc1	Dose-dependent effect
CC(=O)O[C@@H]1[C@H](O)[C@@H](C)[C@]23OC(C)(C)[C@H](C[C@H](OC(=O)/C=C/c4ccccc4)[C@]2(C)[C@H]1OC(=O)c1ccccc1)[C@H]3O	Dose-dependent effect
CC(=O)O[C@H]1[C@@H]2C[C@@]3(OC2(C)C)[C@](C)([C@H]1OC(=O)c1ccccc1)[C@@H](OC(=O)c1ccccc1)[C@H](OC(C)=O)[C@H](OC(C)=O)[C@]3(C)O	Dose-dependent effect
CC(=O)O[C@@H]1C[C@](C)(O)[C@@]23C[C@@H](C[C@H](OC(=O)c4ccccc4)[C@]2(C)[C@H]1OC(=O)c1ccco1)C(C)(C)O3	Dose-dependent effect
CC(=O)O[C@H]1[C@H](OC(=O)c2ccco2)[C@@]2(C)[C@@H](OC(=O)c3ccccc3)C[C@@H]3C[C@]2(OC3(C)C)[C@@](C)(O)[C@H]1OC(C)=O	Dose-dependent effect
CC(=O)O[C@@H]1C[C@](C)(O)[C@@]23C[C@@H](C[C@H](OC(=O)/C=C/c4ccccc4)[C@]2(C)[C@H]1OC(=O)c1ccco1)C(C)(C)O3	Dose-dependent effect
CC(=O)O[C@@H]1[C@H](O)[C@@H](C)[C@]23OC(C)(C)[C@H]([C@H](OC(C)=O)[C@H](OC(=O)c4ccccc4)[C@]2(C)[C@H]1OC(=O)c1ccccc1)[C@H]3OC(C)=O	Dose-dependent effect
CC(=O)O[C@@H]1[C@H](O)[C@@H](C)[C@]23OC(C)(C)[C@H](C[C@H](OC(=O)/C=C/c4ccccc4)[C@]2(C)[C@H]1OC(=O)c1ccccc1)[C@H]3OC(C)=O	Dose-dependent effect
CC(=O)OC[C@]12[C@@H](OC(=O)c3ccco3)C[C@@H]3[C@@H](OC(=O)c4ccccc4)[C@]1(OC3(C)C)[C@@](C)(O)C[C@@H](OC(C)=O)[C@@H]2OC(C)=O	Dose-dependent effect
CC(=O)O[C@H]1[C@H](OC(=O)c2ccccc2)C[C@](C)(O)[C@]23OC(C)(C)[C@H](C[C@H](OC(=O)c4ccco4)[C@]12CO)[C@H]3OC(=O)c1ccccc1	Dose-dependent effect
CC(=O)O[C@@H]1[C@H](O)[C@@H](C)[C@]23OC(C)(C)[C@H]([C@H](OC(C)=O)[C@H](OC(=O)c4ccccc4)[C@]2(C)[C@H]1OC(=O)c1ccccc1)[C@H]3O	Dose-dependent effect
CC(=O)O[C@H]1[C@H](OC(=O)c2ccccc2)[C@@]2(C)[C@@H](OC(=O)/C=C/c3ccccc3)[C@@H](O)[C@@H]3[C@@H](OC(C)=O)[C@]2(OC3(C)C)[C@@](C)(O)[C@H]1OC(C)=O	Dose-dependent effect
CC(=O)O[C@H]1[C@H](OC(=O)c2ccccc2)[C@@]2(C)[C@@H](OC(=O)/C=C/c3ccccc3)C[C@]3(O)C[C@]2(OC3(C)C)[C@@](C)(O)[C@H]1OC(C)=O	Dose-dependent effect
CC(=O)O[C@@H]1[C@H](OC(C)=O)[C@@H](C)[C@@]23C[C@@H](C[C@H](OC(=O)c4ccccc4)[C@]2(C)[C@H]1OC(=O)c1ccco1)C(C)(C)O3	Dose-dependent effect
CC(=O)O[C@H]1[C@H](OC(=O)c2ccccc2)[C@@]2(C)[C@@H](OC(=O)/C=C/c3ccccc3)[C@@H](O)[C@@H]3C[C@]2(OC3(C)C)[C@@](C)(O)[C@H]1OC(C)=O	Dose-dependent effect
CC(=O)O[C@@H]1[C@H](O)[C@@H](C)[C@]23OC(C)(C)[C@H](C[C@H](OC(=O)c4ccccc4)[C@]2(C)[C@H]1OC(=O)c1ccccc1)[C@H]3OC(C)=O	Dose-dependent effect
CC(=O)O[C@H]1[C@H](OC(=O)c2ccccc2)C[C@](C)(O)[C@]23OC(C)(C)[C@H](C[C@H](OC(=O)c4ccco4)[C@]12C)[C@H]3OC(=O)c1ccccc1	Dose-dependent effect
CC(=O)O[C@H]1[C@H](OC(=O)c2ccccc2)[C@@]2(C)[C@@H](OC(=O)/C=C/c3ccccc3)[C@@H](O)[C@@H]3[C@@H](O)[C@]2(OC3(C)C)[C@@](C)(O)[C@H]1OC(C)=O	Dose-dependent effect

system: Raji; test: Inhibition of TPA-induced EBV-early antigen activation in human Raji cells at 10 molar ratio per TPA after 48 hrs by immunofluorescence method relative to TPA; type: cell-based; conditions: human gammaherpesvirus 4; outline: as §1

Compound	inhibition [%]
CC(=O)O[C@@H]1[C@H](O)[C@@H](C)[C@]23OC(C)(C)[C@H]([C@H](OC(C)=O)[C@H](OC(=O)c4ccccc4)[C@]2(C)[C@H]1OC(=O)c1ccccc1)[C@H]3O	2.2
